HKDC1 inh – inhibitors of human hexokinase HKDC1; Q2TB90; recombinant HKDC1, G6PDH/diaphorase resazurin coupled fluorescence; inhibition, % at 20 µM; 0.16% of 340,000 active; AID 493160;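 active = inhibition above about 35% when tested at 20 µM, limit read from the data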;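 note: plate controls were DMSO wells with enzyme for no effect and DMSO wells lacking enzyme for full effect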
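Assay system: recombinant HKDC1 hexokinase; detection: coupled resazurin fluorescence, excitation 525 nm, emission 613 nm; benchmarks: DMSO-plus-enzyme-mix negative control, buffer-substituted positive control; compound dosing: single 20 µM dose; schedule: 90 min at room temperature in dark; also added: glucose plus 1 mM ATP as hexokinase substrates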
Diaph inh CS – inhibits diaphorase or chemically oxidizes, flagging diaphorase assay artifacts; diaphorase resazurin-to-resorufin fluorescence, NADH, 16 min; bacterial (C. kluyveri) enzyme, not human; inhibition, % at 20 µM; 0.69% of 190,000 active; AID 1217;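 active = primary screen inhibition at 20 µM above a set limit, cut at about 50% in these data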;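 note: plate controls were DMSO with full reaction for no effect and wells lacking NADH for full effect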
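System: Bacterial diaphorase enzyme (C. kluyveri) | Incubation: 16-min room-temperature incubation before reading | Benchmarks: No-NADH positive control and DMSO neutral control | Measured by: Resorufin fluorescence 544/590 nm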
UBC9 SUMO inh – blocks human SUMOylation mediated by UBC9. HTRF SUMOylation assay, SAE1/SAE2 + UBC9, in vitro. 0.36% of 290,000 active. P63279. inhibition, % at 35 µM; in the data active = inhibition above about 50%, passing the limit was not always enough
Target sequence (P63279 whole entry, looked up): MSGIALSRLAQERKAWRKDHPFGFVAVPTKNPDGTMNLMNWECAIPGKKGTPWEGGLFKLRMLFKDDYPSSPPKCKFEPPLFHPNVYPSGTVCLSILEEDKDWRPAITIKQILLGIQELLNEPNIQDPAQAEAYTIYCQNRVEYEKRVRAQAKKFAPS
G6PDH CS – L. mesenteroides G6PDH inhibition counter-screen | Purified L. mesenteroides G6PDH, diaphorase/resazurin coupled fluorescence, 45 min | inhibition, % at 5 µM | 0.12% of 200,000 active; in the data active = inhibition above about 50%
p97 ATPase inh – blocks human p97 ATPase activity; P55072; recombinant p97 ATPase, Kinase-Glo ATP luminescence, 3 h; inhibition, % at 8 µM; 0.42% of 220,000 active; AID 1481; in the data active = inhibition above about 15%;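 note: 0% = DMSO vehicle and 100% = wells lacking enzyme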
Numbers without * were called inactive. A selection: hits, their analogues and other compounds. The true share with any hit is near 0.95%.

Cc1cccc(S(=O)(=O)C(C#N)c2nc3ccccc3nc2N2CCCC2)c1 (centres undefined) was read as HKDC1 inh 10, Diaph inh CS 28, UBC9 SUMO inh 94, G6PDH CS 8 and p97 ATPase inh 20*.
CC1CCN(S(=O)(=O)c2ccc(NC(=O)C3CCCCC3C(=O)O)cc2)CC1 (centres undefined) was read as HKDC1 inh 5.
`Cc1oc2c(c(C)cc3oc(=O)c(CC(=O)NCC(=O)NCC(=O)NCC(C)O)c(C)c32)c1C` (centres undefined) gave HKDC1 inh 4 and UBC9 SUMO inh 60*.
O=C(O)c1cccc(Cl)n1 was read as HKDC1 inh -4, UBC9 SUMO inh 8 and p97 ATPase inh -2.
`CCCC(=O)NC(c1ccccc1Cl)c1ccc2cccnc2c1O` (centres undefined) gave HKDC1 inh -19 and UBC9 SUMO inh 93*.
For CCN(CC)CCNC(=O)C(=O)Nc1ccc2c(c1)N(S(=O)(=O)c1cccs1)CCC2 the results were HKDC1 inh 2.
Screening CN(C)c1ccc(C2/C(=C(/O)c3ccc(Br)cc3)C(=O)C(=O)N2C)cc1 (centres undefined) returned HKDC1 inh -5 and UBC9 SUMO inh -9.
For COc1ccc(S(=O)(=O)N(CC(=O)NCC2CCCO2)Cc2ccccc2)cc1 (centres undefined) the results were HKDC1 inh 0 and UBC9 SUMO inh 13.
Cc1ccc(C2=NC(=O)/C(=C/c3cc(O)c(O)c(Br)c3)S2)cc1 was read as HKDC1 inh 27, Diaph inh CS 81*, UBC9 SUMO inh 45, G6PDH CS 4 and p97 ATPase inh 31*.
C=CCS/C(N)=N\N=C\c1c(O)ccc2ccccc12 was read as HKDC1 inh 8, UBC9 SUMO inh 0 and p97 ATPase inh 1.
`CCCC(=Nc1ccc(N)cc1)C1=C(O)C(C(=O)OC)C(C)(C)CC1=O` (centres undefined) gave HKDC1 inh -5, Diaph inh CS 40, UBC9 SUMO inh 37, G6PDH CS 1 and p97 ATPase inh 15*.
Screening O=C(Cn1nc(C(F)F)cc1C(F)F)NNC(=S)Nc1ccc([N+](=O)[O-])cc1 returned HKDC1 inh -3, Diaph inh CS 52*, UBC9 SUMO inh -22, G6PDH CS 8 and p97 ATPase inh 5.
Cc1cccc(NC(=O)N2CCC(n3nnc4cc(C)ccc43)CC2)c1 was read as HKDC1 inh 15, Diaph inh CS 79*, UBC9 SUMO inh 25, G6PDH CS 19 and p97 ATPase inh 4.
CC(COc1ccccc1)N1CCC(CO)(Cc2ccccc2)CC1 (centres undefined) was read as HKDC1 inh -9, Diaph inh CS 7, UBC9 SUMO inh 3, G6PDH CS 10 and p97 ATPase inh 0.
`COc1ccc2[nH]c(=O)c(CN(C3CCCCC3)C(c3nnnn3Cc3ccco3)C(C)C)cc2c1` (centres undefined) gave HKDC1 inh 37*, Diaph inh CS 28, UBC9 SUMO inh -2, G6PDH CS -2 and p97 ATPase inh 10.
For CCCCC1OC2(C)OC(=N)C1(C#N)C(C#N)(C#N)C2c1ccccc1 (centres undefined) the results were HKDC1 inh 10, Diaph inh CS 58*, UBC9 SUMO inh 13, G6PDH CS -21 and p97 ATPase inh 7.
Screening Cc1ccc(NC(=O)COC(=O)c2oc3ccccc3c2C)cc1S(=O)(=O)N1CCOCC1 returned HKDC1 inh -4.
Cc1ccc(-c2cc(C(=O)N/N=C/c3ccco3)n[nH]2)s1 was read as HKDC1 inh -4, Diaph inh CS 18, UBC9 SUMO inh 63*, G6PDH CS 12 and p97 ATPase inh -3.
CC(=O)Nc1cccc(OCCCNS(=O)(=O)c2ccc(C#N)cc2)c1 was read as HKDC1 inh -5 and UBC9 SUMO inh -8.
For CCCCCCC[N+](CC)(CC)CCCCc1ccc(Cl)cc1 the results were HKDC1 inh -6.
For CCCC1=NN2C(=N)/C(=C\c3ccc(SCc4ccco4)o3)C(=O)N=C2S1 the results were HKDC1 inh 28, Diaph inh CS 51*, UBC9 SUMO inh 40, G6PDH CS -2 and p97 ATPase inh 6.
`CCN(CC(=O)Nc1ccc(OC)cc1)C(=O)c1ccc(N2CCCC2=O)cc1` gave HKDC1 inh -6.
`O=S(=O)(Nc1cc(Sc2cccc3cccnc23)c(O)c2ccccc12)c1ccc(F)cc1` gave HKDC1 inh 28, Diaph inh CS 26, UBC9 SUMO inh 67*, G6PDH CS 22 and p97 ATPase inh 9.

Screening data from PubChem.
